{"source": "ChEMBL document CHEMBL1649505", "about": "“Activity of telavancin against Staphylococcus aureus strains with various vancomycin susceptibilities in an in vitro pharmacokinetic/pharmacodynamic model with simulated endocardial vegetations” (Antimicrob Agents Chemother, 2009)", "key": {"[1]": {"test_system": "Staphylococcus aureus", "test": "Antimicrobial activity against heteroresistant glycopeptide-intermediate Staphylococcus aureus 1629 by broth microdilution method", "assay_type": "functional", "how_it_was_run": "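MICs determined by broth microdilution at ~5.5 log10 CFU/ml following CLSI guidelines.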"}, "[2]": {"test_system": "Staphylococcus aureus", "test": "Antibacterial activity against glycopeptide-intermediate Staphylococcus aureus NJ992 assessed as bacterial load per gram in in vitro pharmacokinetic/pharmacodynamic model at 10 mg/kg administered daily after 96 hrs", "assay_type": "functional"}, "[3]": {"test_system": "Staphylococcus aureus", "test": "Antibacterial activity against glycopeptide-intermediate Staphylococcus aureus NJ992 assessed as decrease in bacterial load in in vitro pharmacokinetic/pharmacodynamic model at 10 mg/kg administered daily after 62 hrs", "assay_type": "functional, organism-based", "set-up": "dose 10 mg/kg", "how_it_was_run": "(§1)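 250-ml in vitro PK/PD model holding simulated endocardial vegetations, inoculum ~9 log10 CFU/g. Regimens simulated over 96 h: telavancin 10 mg/kg daily (peak 87.5 μg/ml, t½ 8 h) or vancomycin 1 g every 12 h (trough 10 μg/ml, t½ 6 h). Two SEVs per model removed at 0–96 h, homogenized, diluted and plated on TSA at 35°C for 18–24 h. Detection limit 2 log10 CFU/g; models in duplicate.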"}, "[4]": {"test_system": "Staphylococcus aureus", "test": "Antibacterial activity against methicillin-resistant Staphylococcus aureus 494 assessed as decrease in bacterial load in in vitro pharmacokinetic/pharmacodynamic model at 1 g for every 12 hrs administered daily after 96 hrs", "assay_type": "functional, organism-based", "how_it_was_run": "as §1"}, "[5]": {"test_system": "Staphylococcus aureus", "test": "Antibacterial activity against heteroresistant glycopeptide-intermediate Staphylococcus aureus 1629 assessed as bacterial load per gram in in vitro pharmacokinetic/pharmacodynamic model at 10 mg/kg administered daily after 96 hrs", "assay_type": "functional", "how_it_was_run": "as §1"}, "[6]": {"test_system": "Staphylococcus aureus", "test": "Antibacterial activity against methicillin-susceptible Staphylococcus aureus 1199 assessed as decrease in bacterial load in in vitro pharmacokinetic/pharmacodynamic model at 1 g for every 12 hrs administered daily after 96 hrs", "assay_type": "functional, organism-based", "how_it_was_run": "as §1"}, "[7]": {"test_system": "Staphylococcus aureus", "test": "Antibacterial activity against methicillin-susceptible Staphylococcus aureus 1199 assessed as bacterial load per gram in in vitro pharmacokinetic/pharmacodynamic model at 10 mg/kg administered daily after 96 hrs", "assay_type": "functional", "how_it_was_run": "as §1"}, "[8]": {"test_system": "Staphylococcus aureus", "test": "Antibacterial activity against heteroresistant glycopeptide-intermediate Staphylococcus aureus 1629 assessed as decrease in bacterial load in in vitro pharmacokinetic/pharmacodynamic model at 10 mg/kg administered daily after 64 hrs", "assay_type": "functional, organism-based", "set-up": "dose 10 mg/kg", "how_it_was_run": "as §1"}, "[9]": {"test_system": "Staphylococcus aureus", "test": "Antimicrobial activity against glycopeptide-intermediate Staphylococcus aureus NJ992 by broth microdilution method"}, "[10]": {"test_system": "Staphylococcus aureus", "test": "Antibacterial activity against heteroresistant glycopeptide-intermediate Staphylococcus aureus 1629 assessed as decrease in bacterial load in in vitro pharmacokinetic/pharmacodynamic model at 1 g for every 12 hrs administered daily after 96 hrs", "assay_type": "functional, organism-based", "how_it_was_run": "as §1"}, "[11]": {"test_system": "Staphylococcus aureus", "test": "microbe, parasite or virus in culture", "conditions": "494"}, "[12]": {"test_system": "Staphylococcus aureus", "test": "microbe, parasite or virus in culture", "conditions": "1199"}, "[13]": {"test": "AUC (0 to 24 hrs) in in vitro pharmacokinetic/pharmacodynamic model at 10 mg/kg for every 12 hrs", "assay_type": "ADME, organism-based", "set-up": "time < 24 hr, dose 10 mg/kg", "conditions": "in the assay text read “every 24 hrs” for “every 12 hrs”", "how_it_was_run": "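Central compartment (250 ml glass in vitro PK/PD model holding simulated endocardial vegetations) sampled via injection port at 1, 4, 8, 24, 32, 48, 72 and 96 h. Drug levels measured by agar-well bioassay with Micrococcus luteus ATCC 9341 (zone sizes after 18–24 h at 35°C). Peak, half-life and AUC derived by trapezoidal method. Models run in duplicate; mean ± SD.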"}, "[14]": {"test_system": "Staphylococcus aureus", "test": "Antibacterial activity against glycopeptide-intermediate Staphylococcus aureus NJ992 assessed as decrease in bacterial load in in vitro pharmacokinetic/pharmacodynamic model at 1 g for every 12 hrs administered daily after 96 hrs", "assay_type": "functional, organism-based", "how_it_was_run": "as §1"}, "[15]": {"test": "Cmax in in vitro pharmacokinetic/pharmacodynamic model at 300 mg for every 8 hrs"}, "[16]": {"test": "AUC (0 to 24 hrs) in in vitro pharmacokinetic/pharmacodynamic model at 300 mg for every 8 hrs"}, "[17]": {"test": "Half life in in vitro pharmacokinetic/pharmacodynamic model at 5 mg/kg for every 24 hrs", "assay_type": "ADME, organism-based", "set-up": "dose 5 mg/kg", "how_it_was_run": "(§2)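 Drugs given as boluses into the central compartment of a 250-ml glass in vitro PK/PD model over 96 h. Samples taken via the injection port at 1, 4, 8, 24, 32, 48, 72 and 96 h. […] Half-life, peak and AUC derived by the trapezoidal method. Models run in duplicate; mean ± SD.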"}, "[18]": {"test": "Cmax in in vitro pharmacokinetic/pharmacodynamic model at 5 mg/kg for every 24 hrs", "assay_type": "ADME, organism-based", "set-up": "dose 5 mg/kg", "how_it_was_run": "as §2"}, "[19]": {"test": "AUC (0 to 24 hrs) in in vitro pharmacokinetic/pharmacodynamic model at 5 mg/kg for every 24 hrs", "assay_type": "ADME, organism-based", "set-up": "time < 24 hr, dose 5 mg/kg", "how_it_was_run": "as §2"}, "[20]": {"test": "Half life in in vitro pharmacokinetic/pharmacodynamic model at 1 g for every 12 hrs", "assay_type": "ADME", "how_it_was_run": "as §2"}, "[21]": {"test": "Cmax in in vitro pharmacokinetic/pharmacodynamic model at 1 g for every 12 hrs", "assay_type": "ADME", "set-up": "dose 1 g", "how_it_was_run": "as §2"}, "[22]": {"test": "AUC (0 to 24 hrs) in in vitro pharmacokinetic/pharmacodynamic model at 1 g for every 12 hrs", "assay_type": "ADME", "set-up": "dose 1 g, time < 24 hr", "how_it_was_run": "as §2"}}, "note": "Active and inactive are the calls of the source. The rule behind the calls is not given here.", "data": [{"molecule": "GENTAMICIN [listing 1 of 2 here]", "values": [{"measurement": "MIC", "setting": "[1]", "result": 0.25, "unit": "µg/mL"}]}, {"molecule": "CCCCCCCCCCNCCN[C@@]1(C)C[C@H](O[C@H]2[C@H](Oc3c4cc5cc3Oc3ccc(cc3Cl)[C@@H](O)[C@@H](NC(=O)[C@@H](CC(C)C)NC)C(=O)N[C@@H](CC(N)=O)C(=O)N[C@H]5C(=O)N[C@H]3C(=O)N[C@H](C(=O)N[C@H](C(=O)O)c5cc(O)c(CNCP(=O)(O)O)c(O)c5-c5cc3ccc5O)[C@H](O)c3ccc(c(Cl)c3)O4)O[C@H](CO)[C@@H](O)[C@@H]2O)O[C@@H](C)[C@H]1O", "note": "[TELAVANCIN]", "values": [{"measurement": "CFU/g", "setting": "[2]", "result": 4.1, "unit": "log10 CFU/g"}, {"measurement": "Activity", "setting": "[3]", "result": "Active"}, {"measurement": "Activity", "setting": "[4]", "result": "inactive"}, {"measurement": "CFU/g", "setting": "[5]", "result": 4.2, "unit": "log10 CFU/g"}, {"measurement": "Activity", "setting": "[6]", "result": "inactive"}, {"measurement": "CFU/g", "setting": "[7]", "result": 2.8}, {"measurement": "Activity", "setting": "[8]", "result": "Active"}, {"measurement": "MIC", "setting": "[9]", "result": 0.5, "unit": "µg/mL"}, {"measurement": "Activity", "setting": "[10]", "result": "inactive"}, {"measurement": "MIC", "setting": "[11]", "result": 0.125, "unit": "µg/mL"}, {"measurement": "MIC", "setting": "[12]", "result": 0.25, "unit": "µg/mL"}, {"measurement": "MIC", "setting": "[1]", "result": 0.125, "unit": "µg/mL"}, {"measurement": "AUC at 24 h", "setting": "[13]", "result": 969, "unit": "µg·h/mL"}, {"measurement": "Activity", "setting": "[14]", "result": "inactive"}]}, {"molecule": "CO[C@H]1/C=C/O[C@@]2(C)Oc3c(C)c(O)c4c(O)c(c(/C=N/N5CCN(C)CC5)c(O)c4c3C2=O)NC(=O)/C(C)=C\\C=C\\[C@H](C)[C@H](O)[C@@H](C)[C@@H](O)[C@@H](C)[C@H](OC(C)=O)[C@@H]1C", "note": "[RIFAMPIN]", "values": [{"measurement": "Cmax", "setting": "[15]", "result": 4900, "unit": "ng/mL"}, {"measurement": "AUC at 24 h", "setting": "[16]", "result": 64400, "unit": "ng·h/mL"}, {"measurement": "MIC", "setting": "[9]", "result": 2050, "unit": "µg/mL"}, {"measurement": "MIC", "setting": "[11]", "result": 0.004, "unit": "µg/mL"}, {"measurement": "MIC", "setting": "[12]", "result": 0.004, "unit": "µg/mL"}, {"measurement": "MIC", "setting": "[1]", "result": 0.004, "unit": "µg/mL"}]}, {"molecule": "GENTAMICIN [listing 2 of 2 here]", "values": [{"measurement": "t1/2", "setting": "[17]", "result": 3.4, "unit": "h"}, {"measurement": "Cmax", "setting": "[18]", "result": 15.8, "unit": "µg/mL"}, {"measurement": "AUC", "setting": "[19]", "result": 63.1, "unit": "µg·h/mL"}]}, {"molecule": "CN[C@H](CC(C)C)C(=O)N[C@H]1C(=O)N[C@@H](CC(N)=O)C(=O)N[C@H]2C(=O)N[C@H]3C(=O)N[C@H](C(=O)N[C@H](C(=O)O)c4cc(O)cc(O)c4-c4cc3ccc4O)[C@H](O)c3ccc(c(Cl)c3)Oc3cc2cc(c3O[C@@H]2O[C@H](CO)[C@@H](O)[C@H](O)[C@H]2O[C@H]2C[C@](C)(N)[C@H](O)[C@H](C)O2)Oc2ccc(cc2Cl)[C@H]1O", "note": "[VANCOMYCIN]", "values": [{"measurement": "half-life", "setting": "[20]", "result": 372, "unit": "min"}, {"measurement": "Cmax", "setting": "[21]", "result": 37000, "unit": "ng/mL"}, {"measurement": "AUC at 24 h", "setting": "[22]", "result": 391, "unit": "µg·h/mL"}, {"measurement": "MIC", "setting": "[9]", "result": 8, "unit": "µg/mL"}]}]}
